Compound activity (PubChem)
An excerpt weighted towards active compounds, which were near 3.7% of everything screened.
KCNQ1 act = human KCNQ1 channel potentiation or activation | P51787 | CHO-K1 KCNQ1, thallium flux FluxOR fluorescence; hits give high values | B-score at 10 µM | 310,000 tested, 0.35% active | AID 2648;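 active means fluorescence ratio B-score, a plate-corrected score, at least three library SD, with initial intensity B-score within 5 SD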
Target sequence (P51787 whole entry, looked up): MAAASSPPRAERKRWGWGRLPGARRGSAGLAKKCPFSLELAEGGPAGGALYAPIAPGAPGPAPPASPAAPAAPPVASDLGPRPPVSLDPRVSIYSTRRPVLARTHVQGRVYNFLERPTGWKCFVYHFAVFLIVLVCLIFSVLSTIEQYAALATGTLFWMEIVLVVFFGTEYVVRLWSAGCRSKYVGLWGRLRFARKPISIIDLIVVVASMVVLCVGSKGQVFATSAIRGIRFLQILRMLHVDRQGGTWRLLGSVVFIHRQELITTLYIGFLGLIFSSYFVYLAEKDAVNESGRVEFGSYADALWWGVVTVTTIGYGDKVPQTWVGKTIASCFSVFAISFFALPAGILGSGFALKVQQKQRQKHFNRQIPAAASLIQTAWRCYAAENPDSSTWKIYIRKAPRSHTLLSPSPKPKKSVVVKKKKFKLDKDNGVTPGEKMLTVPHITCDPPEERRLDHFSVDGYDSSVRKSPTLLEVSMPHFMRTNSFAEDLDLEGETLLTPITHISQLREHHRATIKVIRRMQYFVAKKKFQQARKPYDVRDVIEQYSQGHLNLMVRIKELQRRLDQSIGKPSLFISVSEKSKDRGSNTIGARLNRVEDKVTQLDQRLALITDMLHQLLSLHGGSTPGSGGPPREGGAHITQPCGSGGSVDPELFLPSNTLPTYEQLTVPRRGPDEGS
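Test system: CHO-K1 cells stably expressing KCNQ1 / Medium: assay buffer / Also added: depolarizing K+/Tl+ stimulus, K2SO4 and Tl2SO4 each 12.5 mM in 5x stock / Incubation: 90 min dye loading and 20 min compound exposure, both at room temperature / Signal: thallium influx via FluxOR fluorescence, kinetic imaging / Evaluation: B score of baseline-normalized fluorescence ratio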
KCNK9 block = human KCNK9 channel inhibition | Q9NPC2 | HEK293 KCNK9, FluxOR thallium flux fluorescence; hits give low values | B-score at 10 µM | 310,000 tested, 1.2% active | AID 488922;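 active means ratio B-score over 3 SD below the library mean, with starting fluorescence within 5 SD of its mean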;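 further: negative B-score means less thallium flux so channel inhibition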
KCNQ1 inh = inhibitors of human KCNQ1 potassium channel; 310,000 tested, 1.3% active; P51787; CHO-K1 KCNQ1, FluxOR thallium flux fluorescence; hits give high values; B-score at 10 µM;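 active means compounds whose thallium flux B-score, printed positive for inhibition, exceeds three library SD while starting fluorescence stays within three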;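 further: channel opened by potassium depolarization with thallium stimulus after 20 min compound exposure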
KCNK3 block = human KCNK3 channel inhibition, primary screen; O14649; CHO-KCNK3 thallium flux, FluxOR fluorescence; hits give low values; B-score at 10 µM; 340,000 tested, 0.84% active; AID 602410;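 active means B-score under library mean minus 4 SD, starting fluorescence ratio at most library mean plus 5 SD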;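 further: more negative B-score means stronger inhibition of thallium flux through KCNK3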
hERG rescue = hERG (human) protection from proarrhythmic block; Q12809; CHO-hERG, FluxOR thallium flux, dofetilide IC70 present; activation (rescue from dofetilide block), less the hit threshold, % at 10 µM; 310,000 tested, 0.51% active; AID 1511;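 active means activation above the mean of controls blocked by dofetilide plus 5 SD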;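 further: thallium influx through hERG after potassium depolarization seen as dye fluorescence rise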
Kir21 inh = blocks the mouse Kir2.1 inward-rectifier potassium channel; HEK293-Kir2.1, FluxOR thallium flux fluorescence; hits give low values; 310,000 tested, 0.85% active; B-score at 10 µM; AID 1672; P35561;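 active means fluorescence ratio B-score at or below minus 3 SD of library scores, with starting-brightness B-score within 2 SD, cut at about -4.2 in these data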;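 further: channel flux triggered by added potassium and thallium sulfate stimulus; B-score of peak minus minimum fluorescence over baseline after thallium stimulus; more negative B-score means stronger Kir2.1 block with less thallium influx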
Each line names hits and unclear results; the compound was inactive in the other large screens.

O=C1C(SCCO)=C(SCCO)C(=O)c2ccccc21	KCNK3 block -15 (no result: KCNQ1 act, KCNK9 block, KCNQ1 inh, hERG rescue, Kir21 inh)
O=C(c1cccc(Cl)c1)N(Cc1ccco1)C1CCS(=O)(=O)C1 (stereo unspecified)	none
C/C(=N\Nc1ncnc2sc(C)c(C)c12)c1ccccn1	KCNQ1 inh 11
CCc1nnc(NS(=O)(=O)c2ccc(NC(=O)OC)cc2)s1	none
Cc1ccc(C(C)C)c(OCC(=O)OCC(=O)NC2CC2)c1	none (no result: KCNQ1 act, KCNK9 block, KCNQ1 inh, hERG rescue, Kir21 inh)
Cc1ccc(C(=O)N2CCN(C)CC2)cc1S(=O)(=O)N1CCCCCC1	none
N#CC(c1cccc(Cl)c1)c1ccc2c(C(F)(F)F)cc(C(F)(F)F)nc2n1 (stereo unspecified)	KCNQ1 act 76
O=C(COC(=O)CNC(=O)c1ccccc1)NC(=O)NC1CCCCC1	none (no result: KCNQ1 act, KCNK9 block, KCNQ1 inh, hERG rescue, Kir21 inh)
Nc1ccc2cccc(O)c2c1	none (no result: KCNQ1 act, KCNK9 block, KCNQ1 inh, hERG rescue, Kir21 inh)
CCN(CC)CCN(C(=O)c1cc2ccccc2cc1OC)c1nc2ccc(OC)cc2s1	KCNQ1 inh 9
CCn1ccc(C(=O)Nc2ncc(C)s2)n1	none
COc1ccc(CCN2CC34C=CC(O3)C(C(=O)NCc3ccccc3Cl)C4C2=O)cc1OC (stereo unspecified)	hERG rescue 4.7
O=C(Nc1cc(Cl)cc(Cl)c1)Nc1cnccn1	none
O=C(CSc1nnc(CNC(=O)c2ccccc2)o1)NCc1ccc2c(c1)OCO2	none
CCn1cc(C(=O)NC2CCCc3c2cnn3-c2cccc(C)c2C)cn1 (stereo unspecified)	KCNQ1 inh 8
CC(OC(=O)CNC(=O)c1sc2ccccc2c1Cl)c1ccccc1 (stereo unspecified)	none (no result: KCNQ1 act, KCNK9 block, KCNQ1 inh, hERG rescue, Kir21 inh)
COc1ccccc1C1CN(c2ccc(F)cc2F)N=C1c1cccs1 (stereo unspecified)	KCNK9 block -7.4
CCNC(=O)COC(=O)c1cc(S(=O)(=O)N2CCCc3ccccc32)ccc1Cl	Kir21 inh -4.4
CCOC(=O)N1CCN(C(=O)c2ccc3c(=O)n(Cc4ccc(Cl)cc4)c(=S)[nH]c3c2)CC1	none
COc1cccc(Oc2ccc(C(F)(F)F)cc2NC(=O)CN2C(=O)NC3(CCCC3)C2=O)c1	none (no result: KCNQ1 act, KCNK9 block, KCNQ1 inh, hERG rescue, Kir21 inh)
CNC[C@H](O)c1cccc(O)c1	none
COC(=O)C1=NN(C(=O)c2ccc(C)cc2)C(O)(c2ccc(Cl)cc2)C1 (stereo unspecified)	KCNQ1 act 37, hERG rescue 50 (no result: KCNK3 block)
CCc1cc2c(-c3ccccc3)cc(=O)oc2cc1OC(C)C(=O)NCC1CCC(C(=O)O)CC1 (stereo unspecified)	none
C=CCc1ccc(OCC(O)CN2CCN(Cc3ccc(Cl)cc3)CC2)c(OC)c1 (stereo unspecified)	Kir21 inh -8.3
Oc1oc(-c2ccc(Br)cc2)nc1/C=N/c1ccccn1	none
Cc1nc2scc(-c3ccccc3)c2c(=O)n1N=C1C=CC(=O)C=C1	Kir21 inh -6.8 (no result: KCNK3 block)
Cc1ccc(CNC(=O)c2cn(C3CCCC3)c(=O)c3c2c2ccccc2n3C)o1	KCNK9 block -6.71 (no result: KCNK3 block)
O=C(NC1CCCCC1)N1CCN(c2nc(-c3ccccc3)cs2)CC1	none
COc1ccccc1CNC(=O)CCCNC(=O)Cn1cnc2sc(C)c(C)c2c1=O	none
CCN1CCN(c2ccc(S(=O)(=O)N3CCCCC3)cc2NC(=O)C(C)Oc2ccc(F)cc2)CC1 (stereo unspecified)	Kir21 inh -5.19
COc1ccc2c(c1)c(CC(=O)Nc1cc(C)ccc1C)c(C)n2C(=O)c1ccc(Cl)cc1	none
O=C(c1cccs1)c1ccc(-c2cccs2)s1	KCNK9 block -6.8
CC(C)(C)NC(=O)CN(Cc1cccs1)C(=O)CN1C(=O)C(=O)c2ccccc21	none
N#CC1=C(SCc2ccccc2)NC(=O)CC1c1ccccc1 (stereo unspecified)	Kir21 inh -11
Cc1[nH][nH]c(=O)c1C(c1ccc(-c2cccc(Cl)c2)o1)c1c(C)[nH][nH]c1=O	Kir21 inh -6.62
O=C(O)c1ccccc1NC(=S)NC(=O)c1sc2ccccc2c1Cl	none
NNC(=O)c1cc(C23CC4CC(CC(C4)C2)C3)nc2ccccc12	KCNQ1 inh 6
CC(C)(C)c1ccccc1OCC(=O)Nc1ccccc1C(=O)NCc1cccnc1	Kir21 inh -6
Cc1c(CNCCC2=CCCCC2)c(C(=O)O)c(C)n1Cc1ccccc1	hERG rescue 6.6
Cc1ccc(C2Cc3cc(O)c(O)cc3CN2)cc1 (stereo unspecified)	Kir21 inh -7.5
CC(C)N1CC=C2C(C#N)=C(N)C(C#N)(C#N)[C@H](c3ccoc3)[C@H]2C1	KCNQ1 inh 7 (no result: KCNK3 block)
CC(C)c1nc2c(s1)CCc1onc(-c3cccc([N+](=O)[O-])c3)c1-2	KCNK9 block -6.7
CCn1c(C)c(C(C)=O)c(N2CCN(c3ccccn3)CC2)nc1=S	KCNK9 block -6.7
C/C(=N\OCc1nc2ccccc2c(=O)n1/N=C/c1cc(C)cc([N+](=O)[O-])c1O)c1ccccc1	KCNQ1 inh 9
O=C(Nc1ccc(CSc2ccccc2)cc1)c1ccco1	none
CC1=CC(C)(C)N2C(=O)C3(C(C#N)=C(N)OC4=C3C(=O)CCC4)c3c(C)c(C)cc1c32 (stereo unspecified)	none
Fc1cccc(CO/N=C/c2c(-c3ccccc3)nc3ccc(Cl)cn23)c1	KCNK9 block -6.62, hERG rescue 6.7
CCOC(=O)C1=C(C)N=c2s/c(=C/c3ccc(OCC(=O)O)cc3)c(=O)n2C1c1cc(OC)c(OC)c(OC)c1 (stereo unspecified)	none
Cc1nnc(SCc2ccccc2F)n1NCc1cccs1	Kir21 inh -4.24
COc1ccc(Cn2nnnc2C(c2ccccc2Cl)N2CCN(C3CCCC3)CC2)cc1 (stereo unspecified)	Kir21 inh -5.1
C=CC[C@@H](Cc1ccc(F)cc1)C(=O)OC[C@@H]1CCCN1C(=O)[C@H](CC=C)CC(=O)N(CCO)Cc1ccccc1	none (no result: KCNQ1 act, KCNK9 block, KCNQ1 inh, hERG rescue, Kir21 inh)
Cc1nnc(SC(C)C(=O)NC2CCCCC2)[nH]c1=O (stereo unspecified)	none (no result: KCNQ1 act, KCNK9 block, KCNQ1 inh, hERG rescue, Kir21 inh)
Cc1ccc(C(=O)N2CCN(C/C=C/c3ccccc3)CC2)cc1S(=O)(=O)N1CCOCC1	none (no result: KCNQ1 act, KCNK9 block, KCNQ1 inh, hERG rescue, Kir21 inh)
N#C/C(=C\c1ccc(N2CCOCC2)o1)C(=O)NCC1CCCO1 (stereo unspecified)	KCNQ1 inh 9
CCOC(=O)c1c(NC(=O)C(C)N2CCN(C(=O)c3ccco3)CC2)sc2c1CCCC2 (stereo unspecified)	KCNQ1 act 15
COc1ccc(NC(=O)C2CCCN(C(=O)c3ccc(Cl)cc3)C2)cc1S(=O)(=O)N(C)C (stereo unspecified)	none (no result: KCNQ1 act, KCNK9 block, KCNQ1 inh, hERG rescue, Kir21 inh)
COc1cc(/C=C2/C(=O)NN(c3cccc(F)c3)C2=O)ccc1OC(=O)c1ccco1	Kir21 inh -9.79
CCCCC(C(=O)NC1CCCC1)N(Cc1ccccc1)C(=O)c1snc(C(N)=O)c1N (stereo unspecified)	KCNQ1 inh 10
O=Cc1cc(N=Nc2ccccc2Cl)ccc1O	KCNQ1 act 11
CCOC(=O)C1C(c2ccccc2)C(C(=O)OCC)C1c1ccccc1 (stereo unspecified)	hERG rescue 5.7
O=C1CCCC2=C1C(c1ccccc1)C1C(=O)c3ccccc3C1=N2 (stereo unspecified)	none
CC(C)c1ccc(N=C2N=C(N)c3ccccc32)cc1	Kir21 inh -4.45
O=[N+]([O-])c1cccc(S(=O)(=O)Nc2ccc3cn[nH]c3c2)c1	none (no result: KCNQ1 act, KCNK9 block, KCNQ1 inh, hERG rescue, Kir21 inh)
CC1Cc2ccccc2N1C(=S)NC(=O)C1(C)CC1(Cl)Cl (stereo unspecified)	KCNQ1 act 37, hERG rescue 27.7
Nc1cccc(N2C(=O)c3cccc4c(N)ccc(c34)C2=O)c1	KCNQ1 inh 11
